# High-throughput results (PubChem)
# hERG rescue: hERG (human) protection from proarrhythmic block | Q12809 | CHO-hERG, FluxOR thallium flux, dofetilide IC70 present | activation (rescue from dofetilide block), less the hit threshold, % at 10 µM | actives 0.51% (n = 310,000) | AID 1511;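 active means activation above the mean of controls blocked by dofetilide plus 5 SD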;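 further: thallium influx through hERG after potassium depolarization seen as dye fluorescence rise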
# Kir21 block: inhibitors of mouse Kir2.1 inward-rectifier potassium channel | P35561 | HEK293-Kir2.1, FluxOR thallium flux fluorescence; active compounds read low | B-score at 10 µM | actives 0.85% (n = 310,000);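 active means fluorescence ratio B-score at or below minus 3 SD of library scores, with starting-brightness B-score within 2 SD, cut at about -4.2 in these data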;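 further: channel flux triggered by added potassium and thallium sulfate stimulus; B-score of peak minus minimum fluorescence over baseline after thallium stimulus; more negative B-score means stronger Kir2.1 block with less thallium influx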
# KCNK3 block: human KCNK3 channel inhibition, primary screen. O14649. CHO-KCNK3 thallium flux, FluxOR fluorescence; active compounds read low. B-score at 10 µM. actives 0.84% (n = 340,000);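 active means B-score under library mean minus 4 SD, starting fluorescence ratio at most library mean plus 5 SD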;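 further: more negative B-score means stronger inhibition of thallium flux through KCNK3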
# Target sequence (O14649 whole entry, looked up): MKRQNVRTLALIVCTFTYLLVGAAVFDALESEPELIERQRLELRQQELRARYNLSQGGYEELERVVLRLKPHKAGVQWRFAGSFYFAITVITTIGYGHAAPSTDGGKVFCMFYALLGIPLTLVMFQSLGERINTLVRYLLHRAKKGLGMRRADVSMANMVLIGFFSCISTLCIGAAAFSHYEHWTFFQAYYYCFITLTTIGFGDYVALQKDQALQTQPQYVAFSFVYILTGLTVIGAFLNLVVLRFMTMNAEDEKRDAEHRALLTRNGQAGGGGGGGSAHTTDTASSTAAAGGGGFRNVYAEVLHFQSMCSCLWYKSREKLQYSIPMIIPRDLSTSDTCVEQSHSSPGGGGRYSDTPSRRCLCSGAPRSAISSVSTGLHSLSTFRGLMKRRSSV
# KCNQ1 block: blocks the human KCNQ1 potassium channel; P51787; CHO-K1 KCNQ1, FluxOR thallium flux fluorescence; active compounds read high; B-score at 10 µM; actives 1.3% (n = 310,000); AID 2642;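 active means compounds whose thallium flux B-score, printed positive for inhibition, exceeds three library SD while starting fluorescence stays within three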;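 further: channel opened by potassium depolarization with thallium stimulus after 20 min compound exposure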
# KCNK9 block: human KCNK9 channel inhibition. B-score at 10 µM. actives 1.2% (n = 310,000). HEK293 KCNK9, FluxOR thallium flux fluorescence; active compounds read low. Q9NPC2;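 active means ratio B-score over 3 SD below the library mean, with starting fluorescence within 5 SD of its mean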;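 further: negative B-score means less thallium flux so channel inhibition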
# KCNQ1 act: potentiates or activates the human KCNQ1 potassium channel; B-score at 10 µM; P51787; AID 2648; CHO-K1 KCNQ1, thallium flux FluxOR fluorescence; active compounds read high; actives 0.35% (n = 310,000);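 active means fluorescence ratio B-score, a plate-corrected score, at least three library SD, with initial intensity B-score within 5 SD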
#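 Assay system: CHO-K1 cells stably expressing KCNQ1. Medium: assay buffer for compound exposure, DMSO matched across wells. Timing: 37 °C overnight plating, 90-min dark dye load, 20-min compound pretreatment. Signal: kinetic FluxOR fluorescence, 10 s baseline plus 110 s post-stimulus.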
# KCNK9 inh conf: human KCNK9 inhibitor confirmation; shares compounds with KCNK9 block; HEK293 KCNK9 cells, FluxOR thallium flux fluorescence; inhibition, % at 10 µM; actives 43% (n = 4,900); AID 492992;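 active means thallium signal inhibited by more than 5 SD of the compound-free buffer control wells, on both duplicate plates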;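 further: 0% = assay buffer control wells without compound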
# Kir21 sel: selectivity of KCNK9 modulators against mouse Kir2.1 | shares compounds with KCNK9 block | actives 4% (n = 4,900) | inhibition, % at 10 µM | Kir2.1 cells, FluxOR thallium flux fluorescence;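 active means thallium signal drop more than 5 SD beyond the mean of the no-compound control wells, seen in both duplicate plates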;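 further: signal is fluorescence rise after thallium addition divided by baseline fluorescence; plate controls were assay buffer only for no effect and full block by chlorpromazine control for full effect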
# KCNK9 uninduced: second check of KCNK9 modulator effects in non-induced HEK293 cells; AID 492997; actives 40% (n = 4,900); shares compounds with KCNK9 block; inhibition, % at 10 µM; FluxOR thallium flux;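 active means thallium signal drop beyond 5 SD of the untreated control mean, on both duplicate plates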;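 further: plate controls were buffer only IC0 wells for no effect and SID17386958 at its maximal inhibitory level for full effect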
# * hit, by the source's call; i = inactive; . = no result given. Most compounds without a hit are left out; they make up all but 3.8% or so of the library.
SMILES,hERG rescue,Kir21 block,KCNK3 block,KCNQ1 block,KCNK9 block,KCNQ1 act,KCNK9 inh conf,Kir21 sel,KCNK9 uninduced
CC1CN(c2ccc(S(=O)(=O)N3CCCC3)cn2)CC(C)O1 (stereo not drawn),-12,0.46,i,i,i,i,.,.,.
COc1ccc(/C=C/C(=O)c2ccccc2)cc1COc1ccc(F)cc1,-5,0.57,i,i,-13*,i,70%*,28%*,55%*
Cn1nc(-c2ccccc2)c(-c2nc(-c3ccccc3Cl)no2)c1Cl,4,-1.2,i,i,-10*,i,41%*,i,32%*
CCCCCCCCCCCCCCCCCCNc1ccn(C2OC(COP(=O)(O)OCC3OC(n4cc(F)c(=O)[nH]c4=O)CC3O)C(O)C2O)c(=O)n1 (stereo not drawn),.,.,i,.,.,.,.,.,.
CCN(CC)S(=O)(=O)c1ccc(NN=c2c(=O)c3ccccc3c2=O)cc1,-16,0.05,i,i,i,i,.,.,.
CN(C)c1ccc(C=c2c3ccccc3n3c2c2ccccc2[n+]3C)cc1,.,.,i,.,.,.,.,.,.
CC(C)(C)C(=O)CN1C2=NCCCN2c2ccccc21,-7,-2.6,i,i,i,i,.,.,.
O=C(Nc1ccc(F)cc1)N(Cc1cccs1)Cc1cc2cc3c(cc2[nH]c1=O)OCO3,-7,-1.1,i,i,-11*,i,i,i,42%*
O=C(Nc1cscc1S(=O)(=O)c1ccccc1)c1ccccc1Cl,-3,-1.8,i,i,-8.6*,i,41%*,i,34%*
COc1c(C)cc(C(=O)C2CCCN(C(=O)c3cccc(-n4cccn4)c3)C2)cc1C (stereo not drawn),-17,-0.31,i,i,i,i,i,i,i
CC1SCC(NC(=O)c2cccc(Cl)c2)CS1 (stereo not drawn),-9,-0.16,i,i,-10*,i,44%*,i,26%*
O=C(OCc1ccc(Cl)cc1)c1ccccc1C(=O)c1ccccc1,-9,-2.7,i,i,-12*,i,52%*,34%*,49%*
O=C(O)c1cc(NS(=O)(=O)c2cccc3ccccc23)ccc1O,-2,1.4,i,i,i,i,.,.,.
Cc1ccc(NC(=O)c2cnn(-c3ccccc3)c2C)cc1,-1,-0.82,i,i,i,i,.,.,.
CC(C)NC(=O)c1cnc(N2CCN(c3ccccn3)CC2)c2ccccc12,-3,2.1,i,i,i,i,.,.,.
CCc1ccccc1N1C(=O)CC(Sc2nccc(C)n2)C1=O (stereo not drawn),-6,-1.5,i,i,i,i,i,i,i
C(=N\N1CCN(Cc2cccc3ccccc23)CC1)/c1cccs1,-4,0.69,i,i,i,i,i,i,i
CC1=NN(C(N)=S)C(=O)C1N=Nc1cccc(Cl)c1C (stereo not drawn),-11,0.2,i,i,i,41*,i,i,i
COC(=O)c1sccc1NC(=S)N1CCCCC1C (stereo not drawn),-14,0.04,i,i,i,i,i,i,i
Cc1ccc(C2CC2C(=O)NNC(=S)Nc2cccc(Cl)c2)cc1 (stereo not drawn),-22,-2.1,i,6*,i,i,i,i,i
CCOc1cc(CN2CCN(c3cccc(C(F)(F)F)c3)CC2)ccc1O,-21,-0.96,i,i,i,i,i,i,i
Cc1ccc(Cc2nnc3n(-c4ccccc4)nc(C(=O)c4ccccc4)n3c2=O)cc1,-3,0.22,i,i,i,i,i,i,i
C=CC[C@@H](CC(=O)N[C@H](CO)Cc1ccccc1)C(=O)NC[C@H](OC(=O)[C@@H](CC=C)Cc1ccc(F)cc1)c1ccccc1,.,.,i,.,.,.,.,.,.
Cc1cccc(CN2C(=O)[C@@H]3Cc4c([nH]c5ccccc45)C(C)(C)N3C2=O)c1,-8,-0.34,i,i,i,i,i,i,i
O=C(COC(=O)c1ccc(O)cc1)Nc1cccc(S(=O)(=O)N2CCCCC2)c1,-16,-0.37,i,i,i,i,.,.,.
SMILES,hERG rescue,Kir21 block,KCNK3 block,KCNQ1 block,KCNK9 block,KCNQ1 act,KCNK9 inh conf,Kir21 sel,KCNK9 uninduced
Cc1cc(C)c(OC2(c3ccccc3)OC(=O)c3ccccc32)c(C)c1 (stereo not drawn),-9,1.8,i,i,-17*,i,69%*,i,47%*
COc1cccc(CN2CCN(C(=O)c3cccc4ccccc34)CC2)c1,-7,-0.4,i,i,i,i,.,.,.
COc1ccc(CN(C)Cc2c(O)ccc3cc(Br)ccc23)cc1OC,-17,1.9,i,i,i,i,.,.,.
CC(C)=CCCC1(C)C=Cc2c(c(C)cc3c2[nH]c2cc(O)ccc23)O1 (stereo not drawn),-2,-0.18,i,i,i,i,.,.,.
O=C(CCCSc1nc2ccccc2[nH]1)Nc1nnc(C2CC2)s1,-7,0.65,i,i,i,i,.,.,.
COc1ccc([N+](=O)[O-])c(S(=O)(=O)c2ccccc2)n1,-8,-3.7,i,i,i,i,.,.,.
O=[N+]([O-])c1cc(/C=N/O)ccc1Oc1ccccc1Cl,-15,-3.8,i,i,i,i,.,.,.
C=CCN1C(=O)C(Cc2ccccc2)S/C1=N/N=C/c1cccs1 (stereo not drawn),-9,-1.4,i,8*,i,i,i,i,i
Cc1ccc(CS(=O)Cc2ccc(C(=O)NC3CCC(C)CC3)o2)cc1 (stereo not drawn),-6,0.14,i,i,i,i,.,.,.
Cc1sc2ncnc(N3CCN(S(=O)(=O)c4ccc(C(C)(C)C)cc4)CC3)c2c1C,.,.,i,.,.,.,.,.,.
O=C(CCC1CCCCC1)NCc1ccc(F)cc1,-5,-2,i,i,i,i,.,.,.
Cc1cc(C(=O)N/N=C/c2ccc(-c3cccc(Cl)c3)o2)n[nH]1,-10,-1,i,i,-14*,i,34%*,i,32%*
